Active and inactive are the calls of the source.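 How the source made its calls, unless noted: active means a full or partial loss of lipid-probe fluorescence in the fish gall bladder, intestine or both, judged by eye; inactive means no fluorescence loss, or compound toxic to the fish.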
What was measured:
[1] = inhibitors of TNFa-induced NFkB p65 translocation, primary screen, imaging, HUVEC, MLSMR starter and 10KST1 sets (AID 438;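 active means inhibition above 20% together with a positive visual image hit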;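 further: compound added about 3h40 before a 20 min TNFalpha stimulation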;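 on inhibition: signal is the nuclear over cytoplasmic p65 intensity ratio per well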); details: HUVEC TNFa-induced p65 nuclear translocation; cell count: measured here: nuclei count (cytotoxicity indicator), at 2.08 µM; inhibition: at 2 µM, stronger effect = higher value, 0% TNFa-plus-vehicle, 100% no-TNFa wells
[2] = endothelial E-selectin expression blockers – imaging, HUVEC, immunofluorescence, MLSMR starter and 10KST1 sets, primary screen (AID 487;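 active means visually confirmed hit in the image check and inhibition above 20%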;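 on inhibition: signal is fraction of cell area covered by stained E-selectin grains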;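 on nuclei count: 100% = median nuclei count of all wells on the same plate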); details: HUVEC TNFalpha-induced E-selectin immunofluorescence imaging, at 2 µM; inhibition: stronger effect = higher value; nuclei count: measured here: cell number, toxicity
[3] = Primary imaging screen for DUSP6 inhibitors that restore phospho-Erk in transfected HeLa cells, chemical complementation (AID 609;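 active means compounds giving at least 50% inhibition in the cell-based MKP-3 phosphatase rescue imaging test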;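 on inhibition: phospho-Erk level distribution per well compared with pooled transfected vehicle control wells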); details: HeLa MKP-3 transfected, phospho-Erk imaging KS statistic, at 10 µM, cells stimulated with TPA for 15 min
[4] = target: Dual specificity protein phosphatase 6 (Homo sapiens) (UniProt Q16828); experiment: as above; details: HeLa MKP-3 transfected, phospho-Erk imaging KS statistic; at 10 µM; stronger effect = higher value; cells stimulated with TPA for 15 min
Sequence of Dual specificity protein phosphatase 6 (Homo sapiens) (Q16828 whole entry, looked up): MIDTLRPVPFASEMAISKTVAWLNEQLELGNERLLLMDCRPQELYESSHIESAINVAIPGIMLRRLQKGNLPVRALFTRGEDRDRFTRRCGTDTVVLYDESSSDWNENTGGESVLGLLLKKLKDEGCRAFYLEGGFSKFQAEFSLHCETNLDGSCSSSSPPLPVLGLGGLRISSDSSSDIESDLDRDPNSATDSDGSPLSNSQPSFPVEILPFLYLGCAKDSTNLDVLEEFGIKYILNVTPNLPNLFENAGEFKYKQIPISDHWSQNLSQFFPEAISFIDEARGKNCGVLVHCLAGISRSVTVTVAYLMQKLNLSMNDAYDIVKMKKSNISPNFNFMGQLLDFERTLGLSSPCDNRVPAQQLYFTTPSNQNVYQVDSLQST

[5] = target: Voltage-gated potassium channel subunit beta-2 (Rattus norvegicus) (UniProt P62483); experiment: inhibitors of rat Kvbeta2 reductase activity – biochemical, NADPH fluorescence, primary screen (AID 622;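 active means fluorescence slope higher than the sample average by over 3 SD, cut at about -0.22 in these data, passing the limit was not always enough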;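 further: slope of raw intensity against log time taken from 70 to 1610 s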); details: recombinant KvBeta, 4-cyanobenzaldehyde reduction, at 10 µM, stronger effect = higher value
Sequence of Voltage-gated potassium channel subunit beta-2 (Rattus norvegicus) (P62483 whole entry, looked up): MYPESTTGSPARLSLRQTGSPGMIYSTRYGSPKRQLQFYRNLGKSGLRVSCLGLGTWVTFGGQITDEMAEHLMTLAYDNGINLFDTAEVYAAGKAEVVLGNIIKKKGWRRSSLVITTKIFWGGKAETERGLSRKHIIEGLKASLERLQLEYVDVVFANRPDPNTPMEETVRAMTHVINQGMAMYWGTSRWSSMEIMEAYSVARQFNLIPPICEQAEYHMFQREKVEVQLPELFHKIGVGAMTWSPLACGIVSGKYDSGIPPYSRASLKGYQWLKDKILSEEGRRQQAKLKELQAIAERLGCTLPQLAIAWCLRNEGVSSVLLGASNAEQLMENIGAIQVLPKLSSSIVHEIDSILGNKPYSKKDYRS

[6] = target: Voltage-gated potassium channel subunit beta-2 (Rattus norvegicus) (UniProt P62483); experiment: enhancers of rat Kvbeta2 NADPH turnover – biochemical, NADPH fluorescence, primary screen (AID 623;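 active means NADPH fluorescence slope more negative than the mean of all samples by about 3 SD, 99.7% confidence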;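 further: fluorescence intensity change per second fitted from 20 to 320 s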); details: Recombinant KvBeta, NADPH fluorescence decrease slope, 10 min; at 10 µM; stronger effect = lower value
[7] = target: Alpha-2C adrenergic receptor (Homo sapiens) (UniProt P18825); experiment: compounds altering alpha2C-coupled GIRK flux – cell-based, HEK293 alpha2C/GIRK1/2, thallium flux, primary screen (AID 624;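 active means fluorescence slope after compound addition differing from the mean of all screened samples at 99.7% confidence, in either direction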;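 further: slope of fluorescence ratio to pre-addition baseline per second over 15 to 24 s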); details: thallium flux BTC fluorescence, at 10 µM, actives lie on both sides
Sequence of Alpha-2C adrenergic receptor (Homo sapiens) (P18825 whole entry, looked up): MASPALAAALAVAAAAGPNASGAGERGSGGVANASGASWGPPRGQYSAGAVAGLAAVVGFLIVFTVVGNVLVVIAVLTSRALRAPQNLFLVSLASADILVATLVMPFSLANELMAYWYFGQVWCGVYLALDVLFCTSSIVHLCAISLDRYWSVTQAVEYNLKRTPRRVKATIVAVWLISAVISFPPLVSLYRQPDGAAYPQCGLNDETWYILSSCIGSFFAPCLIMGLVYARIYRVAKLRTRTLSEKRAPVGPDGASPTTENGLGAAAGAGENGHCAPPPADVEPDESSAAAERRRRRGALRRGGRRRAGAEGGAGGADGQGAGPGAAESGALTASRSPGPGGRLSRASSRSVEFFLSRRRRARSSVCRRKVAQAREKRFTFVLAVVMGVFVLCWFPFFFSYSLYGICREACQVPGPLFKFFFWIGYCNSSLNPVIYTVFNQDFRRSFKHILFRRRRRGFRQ

[8] = inhibitors of larval lipid processing in zebrafish, primary screen, whole organism, PED6 fluorescence, gall bladder and intestine (AID 686); details: Zebrafish larvae PED6 lipid processing, fluorescence scoring; screened at 20 µM (by protocol);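 further: larvae 5 to 7 days old with five fish per well; signal comes from phospholipase A2 cleavage of quenched PED6 carried via bile; overnight exposure to compound and PED6 before scoring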
Summary of the method: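 System: live zebrafish larvae aged 5-7 days, whole organism; measure: graded gall bladder and intestinal fluorescence inhibition per well; incubation: overnight exposure; reagent: ingested quenched lipid PED6 at 100 nM; signal: By-eye fluorescence microscopy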

[9] = loss of swimming-algae plug formation – whole organism, Chlamydomonas reinhardtii, WT vs cilia-less mutant, absorbance, 96-well, primary screen (AID 463189;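 active means inhibition at or above 50% relative to wild type and mutant plate controls; inactive means inhibition below 50%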;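 further: 0% = wild type cc124 cells in DMSO and 100% = ciliumless bld1 mutant cells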); details: Chlamydomonas reinhardtii gravitaxis, OD600 absorbance, 2 days; at 10 µM; stronger effect = higher value
[10] = measured here: cell density z-score
[11] = measured here: nuclear c-Myc green intensity z-score
[12] = measured here: nuclear pErk red intensity z-score, stronger effect = higher value

SMILES | cell count [1] | inhibition [1] | inhibition [2] | nuclei count [2] [%] | z-score [3, 10] | z-score [3, 11] | z-score [3, 12] | inhibition [4] | fluorescence slope [5] | NADPH fluorescence slope [6] | slope [7] | outcome [8] | inhibition [9]
COc1cc(C)nc(N(C)S(=O)(=O)c2ccccc2Cl)n1 | 587 | -9% (inactive) | 26.6% (inactive) | 175 | 1.16 | 0.469 | -0.133 | 9.82% (inactive) | -0.36 (inactive) | 3.2e-06 (inactive) | 0.00436 (inactive) | inactive | -1.55% (inactive)
CNC(=O)C1CC(=O)N(Cc2ccccc2)C(=Nc2ccc(OC)cc2)S1 (stereo not given) | 491 | -5.2% (inactive) | -228% (inactive) | 127 | -1.18 | -0.897 | 1.34 | -14% (inactive) | -0.496 (inactive) | -4.1e-05 (inactive) | 0.00456 (inactive) | inactive | 1.87% (inactive)
COc1ccc(CCn2c(C)ccc2C)cc1OC | 476 | -5.7% (inactive) | -58.3% (inactive) | 112 | -0.324 | 0.735 | -0.301 | 3.66% (inactive) | -0.488 (inactive) | -8e-05 (inactive) | 0.00401 (inactive) | inactive | -7.78% (inactive)
Cc1[nH]c2ccc3c(ncn3CCC#N)c2c1C | 616 | -7.5% (inactive) | -48.6% (inactive) | 166 | -0.136 | 0.347 | 0.974 | 18.2% (inactive) | -0.5 (inactive) | -3.5e-05 (inactive) | 0.00512 (inactive) | inactive | 11.7% (inactive)
CCC(=O)OC1=C2C(=Nc3c(c(=O)n(C)c(=O)n3C)C2c2ccccc2)c2ccccc21 (stereo not given) | 509 | -2.9% (inactive) | -57.1% (inactive) | 75.2 | -0.341 | 0.242 | 0.679 | 1.9e-07% (inactive) | -0.505 (inactive) | -5.2e-05 (inactive) | 0.00546 (inactive) | inactive | 15.5% (inactive)
Cc1c(Cl)c(C(F)(F)F)nn1CC(=O)N1CCSCC1 | 511 | -3.6% (inactive) | -110% (inactive) | 152 | -0.563 | -0.304 | 1.29 | -9.7% (inactive) | -0.555 (inactive) | -4.7e-05 (inactive) | 0.00531 (inactive) | inactive | -2.53% (inactive)
Fc1cnc(N2CCOCC2)nc1NCc1ccccc1 | 649 | -2.3% (inactive) | 32.4% (inactive) | 156 | -0.315 | 0.582 | 0.114 | 6.51% (inactive) | -0.388 (inactive) | -5.9e-05 (inactive) | 0.00592 (inactive) | inactive | 0.319% (inactive)
O=c1[nH]c(CN2CCCCC2)nc2c1C1(CCCC1)Cc1ccccc1-2 | 414 | -0.5% (inactive) | -29.1% (inactive) | 101 | 0.73 | -0.701 | -0.0539 | -1.12% (inactive) | -0.233 (inactive) | -8.8e-06 (inactive) | 0.00603 (inactive) | inactive | -2.89% (inactive)
COC(=O)c1sc(NC(=O)C(C)C)c(C(=O)OC)c1C | 354 | -0.5% (inactive) | 29.8% (inactive) | 93.5 | -0.757 | -0.742 | 1.06 | 3.42% (inactive) | -0.426 (inactive) | -1.5e-05 (inactive) | 0.00623 (inactive) | inactive | -7.45% (inactive)
C=CCn1c(=S)[nH]c2nc3c(cc2c1=O)CCCC3 | 546 | -1% (inactive) | -44.7% (inactive) | 112 | -0.436 | 2.14 | 0.929 | -7.28% (inactive) | -0.428 (inactive) | 4.7e-06 (inactive) | 0.0129 (inactive) | inactive | -0.142% (inactive)

Source: PubChem BioAssay
